The nature of data set [1]: Cytotoxicity against human KBV cells assessed as cell survival at 10 uM after 72 hrs by MTT assay relative to control. The format is cell-based. Particulars: read-out: Survival. The procedure, abridged: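 KBV (Pgp-overexpressing MDR line) grown in DMEM/10% FCS, kept in 10 nM paclitaxel; seeded, compound (DMSO stock) added next day, 72 h; MTT 2 h, formazan in DMSO, A570 gives survival vs DMSO solvent control; n = 1-3 independent experiments, mean ± SD.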
(Tetrazolium assays rely on reduction of a dye to a coloured formazan, in cell work by metabolically active cells.)

Data set [2] in a line: Toxicity in Balb/c nude mouse xenografted with human KBV cells assessed as body weight at 10 mg/kg, po via gavage for 2 weeks (reference value: 19.84 to 20.62 g). The format is organism-based. The following applies: in vivo, 336 h. For orientation: In xenograft studies the graft and the host belong to different species.
The target in data set [3] is T1, ATP-dependent translocase ABCB1 (Homo sapiens, UniProt P08183). Put plainly: Reversal of P-gp-mediated multidrug resistance in human KBV cells assessed as potentiation of paclitaxel-induced cytotoxicity by measuring decrease in paclitaxel IC50 at 5 uM after 72 hrs by MTT assay relative to paclitaxel alone. Format: cell-based.
The species named for the next data set is Homo sapiens. Put plainly: Downregulation of P-gp protein expression in human KBV cells by western blot analysis. The format is functional, cell-based.
A short description of data set [4]: Cell cycle arrest in human KBV cells assessed as accumulation at G0/G1 phase at 10 uM after 24 hrs by propidium iodide staining based flow cytometry (reference value: 70.35 +/- 0.79%). Format: ADME. The method, boiled down:
(§1)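 KBV cells (grown in DMEM with 10% fetal calf serum and penicillin/streptomycin, with 10 nM paclitaxel added to maintain resistance) seeded at 3×10^5 per well and cultured 24 h. Test compound added, with or without paclitaxel 0.1 μM, for 24 h. Cells fixed in 70% ethanol overnight at –20 °C, stained 30 min with PI plus RNase A, and analysed by flow cytometry; mean ± SD, n = 3.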
Background: In flow cytometry, cells or beads pass a laser one at a time.

A short description of data set [5]: Cell cycle arrest in human KBV cells assessed as accumulation at sub-G1 phase at 10 uM after 24 hrs by propidium iodide staining based flow cytometry (reference value: 2.21 +/- 1.02%). Format: ADME. The method, boiled down:
as §1

Data set [6] deals with T1, ATP-dependent translocase ABCB1. Put plainly: Reversal of P-gp-mediated multidrug resistance in human KBV cells assessed as potentiation of paclitaxel-induced cytotoxicity by measuring cell survival at 5 uM after 72 hrs by MTT assay (reference value: 104 +/- 8%). Format: cell-based.
Data set [7] shares this target. The data set is described as follows: Reversal of P-gp-mediated multidrug resistance in human KBV cells assessed as potentiation of paclitaxel-induced cytotoxicity by measuring decrease in paclitaxel IC50 at 10 uM after 72 hrs by MTT assay relative to paclitaxel alone. Format: cell-based.
Data set [8] can be described thus: Cytotoxicity against human KBV cells xenografted in Balb/c nude mouse assessed as tumor growth inhibition at 10 mg/kg, po via gavage for 2 weeks relative to control. Format: organism-based. The following applies: in vivo, 336 h.
A short description of data set [9]: Potentiation of paclitaxel-induced antitumor activity against human KBV cells xenografted in Balb/c nude mouse assessed as tumor growth inhibition at 10 mg/kg, po via gavage for 2 weeks cotreated with 30 mg/kg, ip paclitaxel (reference value: 17.9%). Format: functional.
For data set [10], the target named is T1, ATP-dependent translocase ABCB1. The data set is described as follows: Stimulation of P-gp ATPase activity (unknown origin) assessed as increase in ATP consumption preincubated for 5 mins followed by Mg-ATP addition measured after 40 mins by ATP-Glo luminescence assay relative to control.
Data set [11] is described as follows: Toxicity in Balb/c nude mouse xenografted with human KBV cells assessed as body weight at 10 mg/kg, po via gavage for 2 weeks cotreated with 30 mg/kg, ip paclitaxel (reference value: 19.84 to 20.62 g). Particulars: in vivo, 336 h. Format: organism-based.
Data set [12] has as its target T1, ATP-dependent translocase ABCB1. The data set is described as follows: Reversal of P-gp-mediated multidrug resistance in human KBV cells assessed as potentiation of paclitaxel-induced cell cycle arrest by measuring accumulation at G2/M phase at 5 uM after 24 hrs by propidium iodide staining based flow cytometry (reference value: 16.35 +/- 2.02%). The procedure, abridged:
as §1

Data set [13] shares this target. The data set is described as follows: Reversal of P-gp-mediated multidrug resistance in human KBV cells assessed as potentiation of paclitaxel-induced cytotoxicity by measuring cell survival at 10 uM after 72 hrs by MTT assay (reference value: 104 +/- 8%). The format is cell-based.
For data set [14] the target is unchanged. The data set is described as follows: Inhibition of P-gp-mediated Rh-123 efflux in human KBV cells assessed as Rh-123 accumulation preincubated for 2 hrs followed by Rh-123 addition measured after 30 mins by flow cytometry. Format: cell-based. Particulars: 0.5 h. The method, boiled down: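 KBV cells treated with or without compound for 2 h at the indicated concentrations, then loaded with 10 μM Rhodamine123 for 30 min. Cells harvested, washed three times in PBS and analysed by flow cytometry.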

For data set [15] the target is unchanged. The data set is described as follows: Reversal of P-gp-mediated multidrug resistance in human KBV cells assessed as potentiation of paclitaxel-induced cell cycle arrest by measuring accumulation at G0/G1 phase at 5 uM after 24 hrs by propidium iodide staining based flow cytometry (reference value: 71.11 +/- 2%). The procedure, abridged:
as §1

For data set [16] the target is unchanged. The data set is described as follows: Reversal of P-gp-mediated multidrug resistance in human KBV cells assessed as potentiation of paclitaxel-induced cell cycle arrest by measuring accumulation at S phase at 5 uM after 24 hrs by propidium iodide staining based flow cytometry (reference value: 12.54 +/- 4.01%). The method, boiled down:
as §1

Data set [17] can be described thus: Cell cycle arrest in human KBV cells assessed as accumulation at G2/M phase at 10 uM after 24 hrs by propidium iodide staining based flow cytometry (reference value: 19.62 +/- 1.54%). The format is ADME. The procedure, abridged: as §1
A short description of data set [18]: Cell cycle arrest in human KBV cells assessed as accumulation at S phase at 10 uM after 24 hrs by propidium iodide staining based flow cytometry (reference value: 10.03 +/- 0.75%). The format is ADME. The method, boiled down:
as §1

The target in a further data set is P-gp (ABCB1) ATPase (Homo sapiens, UniProt P08183). Put plainly: Stimulation of P-gp ATPase activity (unknown origin) at 0.5 mM preincubated for 5 mins followed by Mg-ATP addition measured after 40 mins by ATP-Glo luminescence assay relative to control. Particulars: read-out: FC.
The target in data set [19] is T1, ATP-dependent translocase ABCB1. The data set is described as follows: Reversal of P-gp-mediated multidrug resistance in human KBV cells assessed as potentiation of paclitaxel-induced cell cycle arrest by measuring accumulation at sub-G1 phase at 5 uM after 24 hrs by propidium iodide staining based flow cytometry (reference value: 2.29 +/- 0.39%). The method, boiled down: as §1

SMILES strings stand for the structures. The source made the active and inactive calls. The rule behind the calls is not given here.

T1 sequence (P08183 whole entry): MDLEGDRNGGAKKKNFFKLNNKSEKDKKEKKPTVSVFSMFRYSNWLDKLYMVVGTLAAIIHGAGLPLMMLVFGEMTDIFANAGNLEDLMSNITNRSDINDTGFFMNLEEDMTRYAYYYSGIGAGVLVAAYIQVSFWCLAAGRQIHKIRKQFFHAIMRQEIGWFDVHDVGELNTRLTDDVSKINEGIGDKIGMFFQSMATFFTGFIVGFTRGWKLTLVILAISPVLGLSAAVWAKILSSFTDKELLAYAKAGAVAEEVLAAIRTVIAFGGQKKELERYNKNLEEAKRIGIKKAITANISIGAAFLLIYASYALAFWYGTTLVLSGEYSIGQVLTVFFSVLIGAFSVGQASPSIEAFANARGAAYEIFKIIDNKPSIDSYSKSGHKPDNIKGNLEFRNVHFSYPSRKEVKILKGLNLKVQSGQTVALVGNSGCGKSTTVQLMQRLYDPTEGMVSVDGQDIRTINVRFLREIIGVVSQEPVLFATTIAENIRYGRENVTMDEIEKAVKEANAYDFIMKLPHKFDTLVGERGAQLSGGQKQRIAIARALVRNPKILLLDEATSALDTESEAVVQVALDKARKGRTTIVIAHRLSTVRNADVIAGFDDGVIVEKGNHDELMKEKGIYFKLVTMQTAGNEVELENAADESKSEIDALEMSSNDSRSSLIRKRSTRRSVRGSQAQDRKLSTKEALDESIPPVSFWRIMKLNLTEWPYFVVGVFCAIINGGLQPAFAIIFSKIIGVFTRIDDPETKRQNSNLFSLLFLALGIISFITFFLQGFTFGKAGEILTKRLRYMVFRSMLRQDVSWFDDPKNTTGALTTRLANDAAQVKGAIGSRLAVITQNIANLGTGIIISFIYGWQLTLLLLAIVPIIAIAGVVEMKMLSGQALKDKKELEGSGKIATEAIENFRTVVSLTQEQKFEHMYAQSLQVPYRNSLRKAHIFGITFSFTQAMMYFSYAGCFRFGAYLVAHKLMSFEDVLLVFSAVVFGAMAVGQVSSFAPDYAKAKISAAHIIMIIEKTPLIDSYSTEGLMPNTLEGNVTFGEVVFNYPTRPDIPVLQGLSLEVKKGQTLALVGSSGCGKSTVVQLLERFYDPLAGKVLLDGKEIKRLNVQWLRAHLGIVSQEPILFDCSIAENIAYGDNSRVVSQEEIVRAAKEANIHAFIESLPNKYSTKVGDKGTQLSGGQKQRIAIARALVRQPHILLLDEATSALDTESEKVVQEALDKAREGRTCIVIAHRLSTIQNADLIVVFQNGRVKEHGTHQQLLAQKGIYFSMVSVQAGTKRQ
P-gp (ABCB1) ATPase, sequence (P08183 whole entry): as above

In the case of `CC(C)(C)OC(=O)NCCCCCC(=O)N[C@H]1CC[C@]2(C)[C@H]3C[C@@H](O)[C@@H]4[C@@H]([C@]5(C)CC[C@H](C(C)(C)O)O5)CC[C@@]4(C)[C@]3(C)CC[C@H]2C1(C)C`, the viability at 72 h, 10 µM in data set [1] came out at 128%. Further, the Activity is reported as 21.85 g in [2]; 73.29% in data set [4]; 2.35% in data set [5]; “Dose-dependent effect” in data set [10]; 15.98 g in data set [11]; 39.43% in [12]. Moreover, the Activity in [15] stood at 44.52%; in data set [16], 16.05%; in [17], 17.49%; in data set [18] it was 9.22%; in [19] it was 43.12%. Also, the “fold change (FC)” value in data set [3] is given as 27.97; in data set [7], 47.85. Besides, the result in the data set listed under Homo sapiens was inactive. The Survival is 46% in [6] and 34% in data set [13]. Moreover, the TGI in data set [8] turned out to be 10.45%; in [9], 53.73%. The “inhibition (INH)” value in data set [14] is “Dose-dependent effect”. For the same compound, the fold induction at 40 min, 500 µM on P-gp (ABCB1) ATPase is 6.03.
On to `COc1ccc(CCN(C)CCCC(C#N)(c2ccc(OC)c(OC)c2)C(C)C)cc1OC` (stereo not given), for which the Activity in [4] came out at 68.09%; in [5], 2.25%; in data set [17], 21.92%; in data set [18] it was 9.99%. For the same compound, the Survival in [13] is on record as 43%.
With `CC(C)(O)[C@H]1CC[C@@](C)([C@H]2CC[C@]3(C)[C@@H]2[C@H](O)C[C@@H]2[C@@]4(C)CC[C@H](N)C(C)(C)[C@@H]4CC[C@]23C)O1`, in data set [1], the viability at 72 h, 10 µM amounted to 125%. The “fold change (FC)” value in data set [3] is on record as 10; in [7] it was 28.11. For the same compound, the figures for the Survival in [6] and in data set [13] were 72% and 43%, respectively.
For the compound `CC(C)(C)OC(=O)NCCCC(=O)N[C@H]1CC[C@]2(C)[C@H]3C[C@@H](O)[C@@H]4[C@@H]([C@]5(C)CC[C@H](C(C)(C)O)O5)CC[C@@]4(C)[C@]3(C)CC[C@H]2C1(C)C`, the viability at 72 h, 10 µM in data set [1] was determined as 67%. The Survival is 48% in data set [6] and 34% in [13].
As for `CC(C)(O)[C@@H]1CC[C@@](C)([C@H]2CC[C@]3(C)[C@@H]2[C@H](O)C[C@@H]2[C@@]4(C)CC[C@H](NC(=O)c5ccccc5)C(C)(C)[C@@H]4CC[C@]23C)O1`, the viability at 72 h, 10 µM in data set [1] is 116%. Also, the Survival was found to be 90% in data set [6] and 48% in data set [13].
The matching figures for `CCCCCC(=O)N[C@H]1CC[C@]2(C)[C@H]3C[C@@H](O)[C@@H]4[C@@H]([C@]5(C)CC[C@H](C(C)(C)O)O5)CC[C@@]4(C)[C@]3(C)CC[C@H]2C1(C)C`: 101%, 69% and 43%.

One may read the TGI as how far tumour growth fell short of that in controls.
